For 20 molecules, inhibition and Ki results are on record in ChEMBL document CHEMBL1132299, “Phosphinic pseudo-tripeptides as potent inhibitors of matrix metalloproteinases: a structure-activity study” (J Med Chem, 1999).

Experiment [1] addresses T1, Matrilysin (Homo sapiens) (UniProt P09237).
T1 sequence (whole entry): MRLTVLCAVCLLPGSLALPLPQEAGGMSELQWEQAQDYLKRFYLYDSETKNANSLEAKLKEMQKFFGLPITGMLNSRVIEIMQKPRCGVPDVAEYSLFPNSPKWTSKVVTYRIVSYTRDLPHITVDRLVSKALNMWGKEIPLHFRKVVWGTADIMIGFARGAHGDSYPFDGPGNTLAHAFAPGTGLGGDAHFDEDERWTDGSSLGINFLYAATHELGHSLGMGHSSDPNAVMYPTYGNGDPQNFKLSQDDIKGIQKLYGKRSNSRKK
Briefly: In vitro inhibition of MMP-7 at 2 uM.

Experiment [2] deals with T2, Matrix metalloproteinase-9 (Homo sapiens, UniProt P14780). Briefly: Binding affinity against matrix metalloprotease-9 (gelatinase-B). An outline of the steps: (§1)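 Full-length human pro-MMP-2, -9 and -8 were expressed in NSO myeloma cells and activated with 4-aminophenylmercuric acetate just before use. Run at 25 °C in 50 mM Tris/HCl pH 6.8, 10 mM CaCl2, with 0.2–5 nM enzyme and 6 µM Mca-Pro-Leu-Gly-Leu-Dpa-Ala-Arg-NH2; fluorescence 340/400 nm, 30 min. Km: MMP-2 49, MMP-9 14, MMP-8 61 µM. Triplicate, five inhibitor levels; Ki by Horovitz–Levitski.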
T2 sequence (P14780 whole entry): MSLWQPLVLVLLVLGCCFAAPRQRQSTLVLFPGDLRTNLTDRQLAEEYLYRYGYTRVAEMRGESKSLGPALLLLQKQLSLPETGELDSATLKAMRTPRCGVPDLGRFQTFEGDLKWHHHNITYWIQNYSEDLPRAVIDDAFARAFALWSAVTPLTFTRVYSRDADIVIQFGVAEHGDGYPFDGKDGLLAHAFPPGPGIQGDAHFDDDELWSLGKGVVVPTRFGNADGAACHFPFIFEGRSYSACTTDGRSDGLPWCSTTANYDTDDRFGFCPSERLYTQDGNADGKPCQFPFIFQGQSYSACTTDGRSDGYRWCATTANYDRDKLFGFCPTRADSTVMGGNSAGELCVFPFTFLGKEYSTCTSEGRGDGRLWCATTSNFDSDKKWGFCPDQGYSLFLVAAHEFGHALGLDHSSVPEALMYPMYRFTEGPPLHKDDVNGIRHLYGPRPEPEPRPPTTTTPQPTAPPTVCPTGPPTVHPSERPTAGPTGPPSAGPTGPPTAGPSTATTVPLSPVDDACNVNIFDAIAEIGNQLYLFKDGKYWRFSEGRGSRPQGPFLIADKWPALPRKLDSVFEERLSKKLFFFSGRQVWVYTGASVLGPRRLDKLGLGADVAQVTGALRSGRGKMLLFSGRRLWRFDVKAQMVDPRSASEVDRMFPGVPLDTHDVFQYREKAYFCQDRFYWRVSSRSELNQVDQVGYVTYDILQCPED

Experiment [3] has as its target T3, Interstitial collagenase (Homo sapiens) (UniProt P03956).
T3 sequence (whole entry): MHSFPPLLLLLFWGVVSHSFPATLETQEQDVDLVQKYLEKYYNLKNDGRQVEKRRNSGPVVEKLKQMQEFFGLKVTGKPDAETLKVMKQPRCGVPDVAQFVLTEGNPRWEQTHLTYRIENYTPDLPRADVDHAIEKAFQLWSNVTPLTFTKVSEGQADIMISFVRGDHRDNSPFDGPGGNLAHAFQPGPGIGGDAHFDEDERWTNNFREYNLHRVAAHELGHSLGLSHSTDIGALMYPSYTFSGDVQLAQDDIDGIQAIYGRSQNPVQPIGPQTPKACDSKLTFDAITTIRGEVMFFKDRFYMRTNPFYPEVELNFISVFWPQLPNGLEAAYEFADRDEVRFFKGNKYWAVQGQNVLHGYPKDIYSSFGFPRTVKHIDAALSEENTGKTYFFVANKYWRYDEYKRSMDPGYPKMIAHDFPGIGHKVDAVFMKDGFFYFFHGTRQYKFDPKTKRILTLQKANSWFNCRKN
Put plainly: In vitro inhibition of MMP-1 at 2 uM.

For experiment [4], the target named is T4, 72 kDa type IV collagenase (Homo sapiens, UniProt P08253). Put plainly: Binding affinity against matrix metalloprotease-2 (gelatinase-A). An outline of the steps: as §1
Target sequence in this assay (P08253 whole entry): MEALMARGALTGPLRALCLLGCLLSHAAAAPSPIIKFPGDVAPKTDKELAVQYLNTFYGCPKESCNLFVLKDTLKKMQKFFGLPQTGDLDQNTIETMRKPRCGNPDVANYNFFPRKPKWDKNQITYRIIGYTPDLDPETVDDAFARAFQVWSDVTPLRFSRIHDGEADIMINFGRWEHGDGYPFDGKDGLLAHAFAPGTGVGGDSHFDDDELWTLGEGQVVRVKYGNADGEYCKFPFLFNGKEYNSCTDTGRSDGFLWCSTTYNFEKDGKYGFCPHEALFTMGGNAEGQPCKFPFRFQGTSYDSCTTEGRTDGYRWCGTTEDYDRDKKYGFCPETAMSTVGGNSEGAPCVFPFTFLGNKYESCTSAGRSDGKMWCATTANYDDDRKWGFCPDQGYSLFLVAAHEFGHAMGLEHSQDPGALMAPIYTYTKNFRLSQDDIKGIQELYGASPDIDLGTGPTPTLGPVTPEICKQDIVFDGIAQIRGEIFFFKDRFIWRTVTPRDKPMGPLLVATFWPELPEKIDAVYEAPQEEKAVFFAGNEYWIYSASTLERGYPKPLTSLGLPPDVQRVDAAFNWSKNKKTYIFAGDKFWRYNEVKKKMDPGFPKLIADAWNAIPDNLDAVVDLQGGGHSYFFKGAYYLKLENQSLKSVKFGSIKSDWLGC
Experiment [5] concerns the target T5, Stromelysin-3 (Mus musculus, UniProt Q02853).
T5 sequence (Q02853 whole entry): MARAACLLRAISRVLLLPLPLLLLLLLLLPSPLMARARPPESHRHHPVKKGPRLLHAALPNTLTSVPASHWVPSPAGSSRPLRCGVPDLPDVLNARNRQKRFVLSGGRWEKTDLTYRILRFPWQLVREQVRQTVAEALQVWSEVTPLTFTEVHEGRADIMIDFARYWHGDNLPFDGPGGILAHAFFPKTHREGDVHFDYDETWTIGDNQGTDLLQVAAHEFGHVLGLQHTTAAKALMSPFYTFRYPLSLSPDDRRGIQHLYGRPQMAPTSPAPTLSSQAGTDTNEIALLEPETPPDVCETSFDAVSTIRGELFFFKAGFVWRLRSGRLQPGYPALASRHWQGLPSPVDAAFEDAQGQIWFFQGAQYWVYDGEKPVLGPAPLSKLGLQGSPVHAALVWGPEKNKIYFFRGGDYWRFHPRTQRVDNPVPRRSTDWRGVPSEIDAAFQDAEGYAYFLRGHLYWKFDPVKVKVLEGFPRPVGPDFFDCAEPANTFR
Briefly: Binding affinity against matrix metalloprotease-11. An outline of the steps: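 Mouse MMP-11 catalytic domain from E. coli BL21 DE3 pLysS, assayed in stirred quartz cuvettes in 50 mM Tris/HCl pH 6.8, 10 mM CaCl2 at 25 °C. Substrate was Mca-Pro-Leu-Ala-Cys(OMeBn)-Trp-Ala-Arg-Dpa-NH2 (Km 0.2 µM), with fluorescence read-out. Percent inhibition was measured in triplicate at five concentrations (20–80% range), and Ki was derived by the Horovitz–Levitski method.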

Experiment [6] has as its target T6, Neutrophil collagenase (Homo sapiens, UniProt P22894). Briefly: Inhibition of matrix metalloprotease-8. An outline of the steps: as §1
Target sequence in this assay (P22894 whole entry, the tested form may be a part): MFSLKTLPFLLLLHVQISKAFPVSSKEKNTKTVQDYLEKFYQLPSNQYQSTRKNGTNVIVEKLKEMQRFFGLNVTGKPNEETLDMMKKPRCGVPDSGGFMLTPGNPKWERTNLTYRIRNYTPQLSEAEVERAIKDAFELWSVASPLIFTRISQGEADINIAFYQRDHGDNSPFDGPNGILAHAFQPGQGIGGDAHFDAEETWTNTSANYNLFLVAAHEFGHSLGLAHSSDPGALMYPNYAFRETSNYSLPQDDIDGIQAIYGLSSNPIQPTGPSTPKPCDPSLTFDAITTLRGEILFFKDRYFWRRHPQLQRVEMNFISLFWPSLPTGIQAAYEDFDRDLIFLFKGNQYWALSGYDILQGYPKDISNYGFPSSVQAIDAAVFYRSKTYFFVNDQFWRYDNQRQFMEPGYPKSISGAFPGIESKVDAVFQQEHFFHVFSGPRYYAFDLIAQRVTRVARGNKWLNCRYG
Experiment [7] has as its target T7, Matrix metalloproteinase-14 (Homo sapiens, UniProt P50281). Briefly: Binding affinity against matrix metalloprotease-14 MTI-MMP. An outline of the steps: (§2)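 Catalytic domains of human MMP-14 and MMP-7 were expressed in E. coli BL21 DE3 pLysS. Buffer 50 mM Tris/HCl pH 6.8, 10 mM CaCl2, 25 °C; 0.2–5 nM enzyme; 6 µM Mca-Pro-Leu-Gly-Leu-Dpa-Ala-Arg-NH2 read by fluorescence (ex 340, em 400 nm) for 30 min. Km: MMP-14 21, MMP-7 67 µM. Five inhibitor concentrations in triplicate; Ki by Horovitz–Levitski method.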

For experiment [8], the target named is T8, Matrilysin (Homo sapiens, UniProt P09237).
T8 sequence (P09237 whole entry): T1 sequence (whole entry)
Put plainly: Inhibition of Matrix metalloprotease-7 Matrilysin. An outline of the steps:
as §2

Experiment [9] addresses T2, Matrix metalloproteinase-9. Put plainly: Inhibition of Matrix metalloprotease-9, gelatinase-B at 2 uM.
Experiment [10] deals with T4, 72 kDa type IV collagenase. Put plainly: Inhibition of MMP-2 gelatinase-A at 2 uM.
Target sequence in this assay (P08253 110-660 limits assumed): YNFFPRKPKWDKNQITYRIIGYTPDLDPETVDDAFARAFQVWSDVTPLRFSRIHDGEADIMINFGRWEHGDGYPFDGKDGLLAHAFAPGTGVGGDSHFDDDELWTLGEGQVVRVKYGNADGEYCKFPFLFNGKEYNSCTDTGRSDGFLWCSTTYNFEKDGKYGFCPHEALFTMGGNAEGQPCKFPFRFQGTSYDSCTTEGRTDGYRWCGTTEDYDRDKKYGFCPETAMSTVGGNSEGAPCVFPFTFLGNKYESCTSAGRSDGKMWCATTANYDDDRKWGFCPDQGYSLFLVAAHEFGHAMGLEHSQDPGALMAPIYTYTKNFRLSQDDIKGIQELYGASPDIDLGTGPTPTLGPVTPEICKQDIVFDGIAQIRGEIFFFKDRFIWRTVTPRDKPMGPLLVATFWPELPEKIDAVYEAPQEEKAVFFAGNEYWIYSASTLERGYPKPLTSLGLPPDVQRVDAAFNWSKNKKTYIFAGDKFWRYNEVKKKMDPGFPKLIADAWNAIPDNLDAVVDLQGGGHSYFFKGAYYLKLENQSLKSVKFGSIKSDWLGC
For experiment [11], the target named is T6, Neutrophil collagenase. Put plainly: Compound was tested for its binding affinity against MMP-8 HNC at 1 uM.
Target sequence in this assay (P22894 101-467 limits assumed): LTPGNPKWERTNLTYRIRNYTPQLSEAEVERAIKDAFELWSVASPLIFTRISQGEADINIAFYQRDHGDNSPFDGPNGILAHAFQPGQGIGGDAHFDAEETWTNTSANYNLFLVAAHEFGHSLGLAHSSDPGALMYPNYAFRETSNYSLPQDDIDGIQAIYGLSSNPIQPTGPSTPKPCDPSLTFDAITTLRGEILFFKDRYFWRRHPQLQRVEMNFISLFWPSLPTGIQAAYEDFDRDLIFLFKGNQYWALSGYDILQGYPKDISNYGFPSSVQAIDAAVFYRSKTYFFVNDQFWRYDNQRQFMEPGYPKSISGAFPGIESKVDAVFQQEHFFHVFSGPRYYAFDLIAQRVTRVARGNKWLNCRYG
The target of experiment [12] is T9, Stromelysin-3 (Mus musculus) (UniProt Q02853).
T9 sequence (whole entry): T5 sequence (Q02853 whole entry)
The note with it: Homo sapiens; 1 uM.

Experiment [13] concerns the target T7, Matrix metalloproteinase-14. Put plainly: Inhibition of MMP-14 membrane-type-MMP at 10 uM. An outline of the steps:
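Human MMP-14 catalytic domain, expressed in E. coli BL21 DE3 pLysS. Assay in 50 mM Tris/HCl pH 6.8 with 10 mM CaCl2 at 25 °C, using 0.2–5 nM enzyme and 6 μM Mca-Pro-Leu-Gly-Leu-Dpa-Ala-Arg-NH2. Reaction started by adding substrate; fluorescence read at 400 nm (ex 340 nm) over 30 min. Time-dependent inhibitors were preincubated with enzyme for at least 1 h. Percent inhibition from triplicates.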

Regarding `NC(=O)C(Cc1c[nH]c2ccccc12)NC(=O)C(CCCc1ccccc1)CP(=O)(O)C(Cc1ccccc1)NC(=O)CNc1ccccc1` (centres undefined), the inhibition amounted to 28% in experiment [1] and 49% in experiment [3]. Besides, the Ki in experiment [2] turned out to be 6 nM; in experiment [4] it was 17 nM; in experiment [5] it was 15 nM; in experiment [6], 4.5 nM; in [7], 73 nM.

With `CC(NC(=O)OCc1ccccc1)P(=O)(O)CC(COCc1ccccc1)C(=O)NC(Cc1c[nH]c2ccccc12)C(N)=O` (centres undefined), the inhibition in experiment [1] worked out at 1%; in [3], 15%.

As for `CC(NC(=O)OCc1ccccc1)P(=O)(O)CC(CCc1ccccc1)C(=O)NC(Cc1c[nH]c2ccccc12)C(N)=O` (centres undefined), the inhibition in experiment [1] came to 3%; in experiment [3], 23%.

For the molecule `CCCCCCCC(CP(=O)(O)C(Cc1ccccc1)NC(=O)OCc1ccccc1)C(=O)NC(Cc1c[nH]c2ccccc12)C(N)=O` (centres undefined), the inhibition in experiment [1] stood at 4%; in experiment [3] it was 27%. For the same molecule, the inhibition constant (Ki) turned out to be 30 nM in experiment [2]; 75 nM in experiment [4]; 34 nM in experiment [5]; 6 nM in experiment [6]; 271 nM in experiment [7].

As for `NC(=O)C(Cc1c[nH]c2ccccc12)NC(=O)C(CCc1ccccc1)CP(=O)(O)C(Cc1ccccc1)NC(=O)OCc1ccccc1` (centres undefined), the inhibition in [1] was 7%; in experiment [3] it was 10%.

As to `NC(=O)[C@@H](Cc1c[nH]c2ccccc12)NC(=O)C(CCCc1ccccc1)CP(=O)(O)C(Cc1ccccc1)NC(=O)OCc1ccccc1` (some centres undefined), the inhibition in experiment [1] was determined as 8%; in [3], 23%. Also, the inhibition constant (Ki) is 10 nM in [2]; 20 nM in experiment [4]; 5 nM in experiment [5]; 2.5 nM in [6]; 105 nM in experiment [7].

In the case of `NC(=O)C(Cc1c[nH]c2ccccc12)NC(=O)C(CCCc1ccccc1)CP(=O)(O)C(Cc1ccccc1)NC(=O)c1cc2cc(Cl)cc(Cl)c2oc1=O` (centres undefined), the inhibition in experiment [1] turned out to be 52%; in experiment [3], 62%. Further, the Ki in experiment [2] came out at 110 nM; in experiment [4], 100 nM; in experiment [5], 5 nM; in experiment [6] it was 17 nM; in experiment [7], 217 nM.

Take `CC(NC(=O)OCc1ccccc1)P(=O)(O)CC(CCCc1ccccc1)C(=O)NC(Cc1c[nH]c2ccccc12)C(N)=O` (centres undefined): the figures for the inhibition in experiment [1] and in [3] were 4% and 30%, respectively.

Take `CC(C)CC(CP(=O)(O)C(Cc1ccccc1)NC(=O)OCc1ccccc1)C(=O)NC(Cc1c[nH]c2ccccc12)C(N)=O` (centres undefined): the Ki in experiment [8] is 210 nM; in experiment [2], 65 nM; in [4], 202 nM; in experiment [5], 22 nM; in [6], 40 nM; in experiment [7], 192 nM. The inhibition in [3] turned out to be 45%.

Take `NC(=O)C(Cc1c[nH]c2ccccc12)NC(=O)C(COCc1ccccc1)CP(=O)(O)C(Cc1ccccc1)NC(=O)OCc1ccccc1` (centres undefined): the inhibition in [1] is 3%; in [3], 9%.

For the molecule `NC(=O)[C@H](Cc1c[nH]c2ccccc12)NC(=O)C(CCCc1ccccc1)CP(=O)(O)C(Cc1ccccc1)NC(=O)OCc1ccccc1` (some centres undefined), the inhibition worked out at 0% in [1]; 14% in experiment [9]; 0% in experiment [3]; 6% in [10]; 2% in experiment [11]; 1% in [12].

`NC(=O)C(Cc1c[nH]c2ccccc12)NC(=O)C(CCCCc1ccccc1)CP(=O)(O)C(Cc1ccccc1)NC(=O)OCc1ccccc1` (centres undefined): the inhibition was 7% in experiment [1] and 5% in [3]. In addition, the Ki stood at 70 nM in [2]; 145 nM in experiment [4]; 33 nM in [5]; 4.3 nM in experiment [6]; 580 nM in experiment [7].

Take `CC(CP(=O)(O)C(Cc1ccccc1)NC(=O)OCc1ccccc1)C(=O)NC(Cc1c[nH]c2ccccc12)C(N)=O` (centres undefined): the inhibition in [1] came out at 0%; in [9] it was 0%; in [3] it was 20%; in experiment [10], 0%; in experiment [13], 0%; in experiment [11], 9%.

For `CC(NC(=O)OCc1ccccc1)P(=O)(O)CC(Cc1ccccc1)C(=O)NC(Cc1c[nH]c2ccccc12)C(N)=O` (centres undefined), the inhibition in [1] turned out to be 8%; in experiment [3], 24%.

Turning to `CC(NC(=O)OCc1ccccc1)P(=O)(O)CC(CSCc1ccccc1)C(=O)NC(Cc1c[nH]c2ccccc12)C(N)=O` (centres undefined), the inhibition in experiment [1] is 2%; in experiment [3], 45%. In experiment [6], this molecule yielded a Ki of under 0.5 nM.

As to `NC(=O)C(Cc1c[nH]c2ccccc12)NC(=O)C(CCCc1ccccc1)CP(=O)(O)C(Cc1ccccc1)NC(=O)CNc1cc(Cl)ccc1O` (centres undefined), the values for the inhibition in experiment [1] and in experiment [3] were 65% and 72%, respectively. In addition, the inhibitory constant (Ki) worked out at 34 nM in experiment [2]; 30 nM in experiment [4]; 10 nM in experiment [5]; 7.5 nM in experiment [6]; 63 nM in experiment [7].

On to `NC(=O)C(Cc1c[nH]c2ccccc12)NC(=O)C(CCc1ccc2ccccc2c1)CP(=O)(O)C(Cc1ccccc1)NC(=O)OCc1ccccc1` (centres undefined), for which the Ki in experiment [8] stood at 2100 nM; in experiment [2] it was 55 nM; in experiment [4], 30 nM; in [5], 12 nM; in experiment [6] it was 34 nM; in experiment [7], 125 nM. The molecule further yielded an inhibition in experiment [3] of 0%.

Turning to `NC(=O)C(Cc1c[nH]c2ccccc12)NC(=O)C(CCCc1ccccc1)CP(=O)(O)C(Cc1ccccc1)NC(=O)COCc1ccccc1` (centres undefined), the values for the inhibition in experiment [1] and in [3] were 52% and 43%, respectively.

Take `CC(=O)NC(Cc1ccccc1)P(=O)(O)CC(CCCc1ccccc1)C(=O)NC(Cc1c[nH]c2ccccc12)C(N)=O` (centres undefined): the inhibition in [1] stood at 28%; in [3] it was 43%.

As for `COc1ccc(CSCC(CP(=O)(O)C(Cc2ccccc2)NC(=O)OCc2ccccc2)C(=O)NC(Cc2c[nH]c3ccccc23)C(N)=O)cc1` (centres undefined), the inhibition in experiment [1] turned out to be 20%; in experiment [3], 13%. Moreover, the Ki was 3 nM in experiment [2]; 6 nM in experiment [4]; 2 nM in experiment [5]; 0.7 nM in experiment [6]; 22 nM in experiment [7].

For orientation: inhibition means the change of the read-out against control, counted positive when it falls. High values mean strong suppression, low ones little suppression. For orientation: Ki means a dissociation constant, usually derived from enzyme kinetics or from competition with a known ligand.
